# In ChEMBL document CHEMBL4689842, “EUbOPEN Chemogenomics Library wave 1” (2021):
# Test system: U2OS
# Assay: Multiplex assay against U2OS
# Format: toxicity, cell-based
# Settings: human
# Procedure, shortened: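 Cells stained live at seeding with Hoechst33342, BioTracker Green Microtubule Cytoskeleton Dye, MitoTracker Red and Annexin V Alexa Fluor 680 were imaged on a CQ1 microscope at 37°C and 5% CO2 after compound addition. Their classification by CellPathfinder machine-learning gating ran from Hoechst high-intensity objects versus normal cells, to healthy, pyknosed or fragmented nuclei among normal cells, to mitotic or apoptotic among pyknosed cells. Tubulin, mitochondrial-mass and membrane-permeability phenotypes are per cents of healthy-nucleus cells.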
# [1] = 12 h, 1 µM, compound concentration 1 uM, replicate 1
# [2] = 12 h, 1 µM, compound concentration 1 uM, replicate 2
# [3] = 12 h, 10 µM, compound concentration 10 uM, replicate 1
# [4] = 12 h, 10 µM, compound concentration 10 uM, replicate 2
# [5] = 24 h, 1 µM, compound concentration 1 uM, replicate 1
# [6] = 24 h, 1 µM, compound concentration 1 uM, replicate 2
# [7] = 24 h, 10 µM, compound concentration 10 uM, replicate 1
# [8] = 24 h, 10 µM, compound concentration 10 uM, replicate 2
# [9] = 48 h, 1 µM, compound concentration 1 uM, replicate 1
# [10] = 48 h, 1 µM, compound concentration 1 uM, replicate 2
# [11] = 48 h, 10 µM, compound concentration 10 uM, replicate 1
# [12] = 48 h, 10 µM, compound concentration 10 uM, replicate 2
smiles,measurement,setting,value
CN(C)CC#Cc1ccc(OCCCc2sc(N3CCc4cccc(C(=O)Nc5nc6ccccc6s5)c4C3)nc2C(=O)O)c(F)c1 [A-1155463],Population Apoptotic (%),[1],63%
same,Population Fragmented Nuclei (%),[1],13%
same,Population Healthy Nuclei (%),[1],65%
same,Population Hoechst High Intensity Objects (%),[1],12%
same,Population Membrane Permeable-Phenotype (%),[1],14%
same,Population Mitochondria Different-Phenotype (%),[1],14%
same,Population Mitotic Cells (%),[1],36%
same,Population Normal (%),[1],87%
same,Population Pyknosed Nuclei (%),[1],21%
same,Population Tubulin-Different-Phenotype (%),[1],11%
same,Total Cell Count,[1],175
same,Population Apoptotic (%),[2],66%
same,Population Fragmented Nuclei (%),[2],39%
same,Population Healthy Nuclei (%),[2],53%
same,Population Hoechst High Intensity Objects (%),[2],4%
same,Population Membrane Permeable-Phenotype (%),[2],13%
same,Population Mitochondria Different-Phenotype (%),[2],31%
same,Population Mitotic Cells (%),[2],33%
same,Population Normal (%),[2],95%
same,Population Pyknosed Nuclei (%),[2],7%
same,Population Tubulin-Different-Phenotype (%),[2],27%
same,Total Cell Count,[2],86
same,Population Apoptotic (%),[3],61%
same,Population Fragmented Nuclei (%),[3],25%
same,Population Healthy Nuclei (%),[3],55%
same,Population Hoechst High Intensity Objects (%),[3],6%
same,Population Membrane Permeable-Phenotype (%),[3],8%
same,Population Mitochondria Different-Phenotype (%),[3],15%
same,Population Mitotic Cells (%),[3],38%
same,Population Normal (%),[3],93%
same,Population Pyknosed Nuclei (%),[3],19%
same,Population Tubulin-Different-Phenotype (%),[3],13%
same,Total Cell Count,[3],189
same,Population Apoptotic (%),[4],86%
same,Population Fragmented Nuclei (%),[4],33%
same,Population Healthy Nuclei (%),[4],42%
same,Population Hoechst High Intensity Objects (%),[4],5%
same,Population Membrane Permeable-Phenotype (%),[4],24%
same,Population Mitochondria Different-Phenotype (%),[4],16%
same,Population Mitotic Cells (%),[4],13%
same,Population Normal (%),[4],94%
same,Population Pyknosed Nuclei (%),[4],23%
same,Population Tubulin-Different-Phenotype (%),[4],25%
same,Total Cell Count,[4],133
same,Population Apoptotic (%),[5],47%
same,Population Fragmented Nuclei (%),[5],19%
same,Population Healthy Nuclei (%),[5],58%
same,Population Hoechst High Intensity Objects (%),[5],5%
same,Population Membrane Permeable-Phenotype (%),[5],11%
same,Population Mitochondria Different-Phenotype (%),[5],15%
same,Population Mitotic Cells (%),[5],52%
same,Population Normal (%),[5],94%
same,Population Pyknosed Nuclei (%),[5],21%
same,Population Tubulin-Different-Phenotype (%),[5],6%
same,Total Cell Count,[5],222
same,Population Apoptotic (%),[6],50%
same,Population Fragmented Nuclei (%),[6],36%
same,Population Healthy Nuclei (%),[6],54%
same,Population Hoechst High Intensity Objects (%),[6],7%
same,Population Membrane Permeable-Phenotype (%),[6],13%
same,Population Mitochondria Different-Phenotype (%),[6],32%
same,Population Mitotic Cells (%),[6],50%
same,Population Normal (%),[6],92%
same,Population Pyknosed Nuclei (%),[6],9%
same,Population Tubulin-Different-Phenotype (%),[6],28%
same,Total Cell Count,[6],92
same,Population Apoptotic (%),[7],58%
same,Population Fragmented Nuclei (%),[7],20%
same,Population Healthy Nuclei (%),[7],51%
same,Population Hoechst High Intensity Objects (%),[7],5%
same,Population Membrane Permeable-Phenotype (%),[7],13%
same,Population Mitochondria Different-Phenotype (%),[7],23%
same,Population Mitotic Cells (%),[7],41%
same,Population Normal (%),[7],94%
same,Population Pyknosed Nuclei (%),[7],27%
same,Population Tubulin-Different-Phenotype (%),[7],12%
same,Total Cell Count,[7],194
same,Population Apoptotic (%),[8],81%
same,Population Fragmented Nuclei (%),[8],32%
same,Population Healthy Nuclei (%),[8],45%
same,Population Hoechst High Intensity Objects (%),[8],10%
same,Population Membrane Permeable-Phenotype (%),[8],20%
same,Population Mitochondria Different-Phenotype (%),[8],14%
same,Population Mitotic Cells (%),[8],18%
same,Population Normal (%),[8],89%
same,Population Pyknosed Nuclei (%),[8],22%
same,Population Tubulin-Different-Phenotype (%),[8],21%
same,Total Cell Count,[8],135
same,Population Apoptotic (%),[9],67%
same,Population Fragmented Nuclei (%),[9],24%
same,Population Healthy Nuclei (%),[9],46%
same,Population Hoechst High Intensity Objects (%),[9],10%
same,Population Membrane Permeable-Phenotype (%),[9],7%
same,Population Mitochondria Different-Phenotype (%),[9],18%
same,Population Mitotic Cells (%),[9],32%
same,Population Normal (%),[9],89%
same,Population Pyknosed Nuclei (%),[9],29%
same,Population Tubulin-Different-Phenotype (%),[9],10%
same,Total Cell Count,[9],285
same,Population Apoptotic (%),[10],77%
same,Population Fragmented Nuclei (%),[10],28%
same,Population Healthy Nuclei (%),[10],51%
same,Population Hoechst High Intensity Objects (%),[10],5%
same,Population Membrane Permeable-Phenotype (%),[10],19%
same,Population Mitochondria Different-Phenotype (%),[10],43%
same,Population Mitotic Cells (%),[10],22%
same,Population Normal (%),[10],94%
same,Population Pyknosed Nuclei (%),[10],20%
same,Population Tubulin-Different-Phenotype (%),[10],36%
same,Total Cell Count,[10],117
same,Population Apoptotic (%),[11],74%
same,Population Fragmented Nuclei (%),[11],26%
same,Population Healthy Nuclei (%),[11],32%
same,Population Hoechst High Intensity Objects (%),[11],9%
same,Population Membrane Permeable-Phenotype (%),[11],23%
same,Population Mitochondria Different-Phenotype (%),[11],38%
same,Population Mitotic Cells (%),[11],25%
same,Population Normal (%),[11],90%
same,Population Pyknosed Nuclei (%),[11],40%
same,Population Tubulin-Different-Phenotype (%),[11],11%
same,Total Cell Count,[11],246
same,Population Apoptotic (%),[12],81%
same,Population Fragmented Nuclei (%),[12],34%
same,Population Healthy Nuclei (%),[12],35%
same,Population Hoechst High Intensity Objects (%),[12],8%
same,Population Membrane Permeable-Phenotype (%),[12],57%
same,Population Mitochondria Different-Phenotype (%),[12],51%
same,Population Mitotic Cells (%),[12],18%
same,Population Normal (%),[12],91%
same,Population Pyknosed Nuclei (%),[12],29%
same,Population Tubulin-Different-Phenotype (%),[12],57%
same,Total Cell Count,[12],139
